Measurements from different studies.
Target: Mu-type opioid receptor (Oprm1, Rattus norvegicus, UniProt P33535)

| Structure (SMILES) | assay | conditions | Ki [nM] |
| --- | --- | --- | --- |
| Oc1cccc([C@@]23CCC[C@@H]([C@@H]2O)N(CC=Cc2ccccc2)CC3)c1 | ligand displacement, radioligand |  | 25 |
| Cc1cc(O)cc(C)c1C[C@H](N)C(=O)N[C@H](CCCNC(=N)N)C(=O)N[C@@H](Cc1c[nH]c2ccccc12)C(=O)N[C@@H](CCCCN)C(N)=O | ligand displacement, radioligand | cell membranes | 0.0991 |
| C[C@@H](NC(=O)[C@@H](N)Cc1ccc(O)cc1)C(=O)NCC(=O)N[C@@H](Cc1ccccc1)C(=O)N(C)CCC[C@@]1(c2ccc(F)cc2)OCc2cc(C#N)ccc21 | cell-free assay |  | 88 |
| Cc1cc(O)cc(C)c1C[C@H](C)C(=O)N[C@@H]1C/C=C/CC[C@@H](C(N)=O)NC(=O)[C@H](Cc2ccccc2)NC(=O)[C@H](Cc2ccccc2)NC1=O | ligand displacement, radioligand | cell membranes | 323 |
| CCCC[C@@H](NC(=O)[C@@H](N)Cc1c(C)cc(O)cc1C)C(=O)NCC(=O)N[C@@H](Cc1ccc(F)cc1)C(=O)N(C)CCC[C@@]1(c2ccc(F)cc2)OCc2cc(C#N)ccc21 | cell-free assay |  | 1 |
| Cc1cc(O)cc(C)c1C[C@H](N)C(=O)N1CCc2ccc(Cc3ccccc3N)cc2C1 | ligand displacement, radioligand | cell membranes | 2.1 |
| C[C@@H](NC(=O)[C@@H](N)Cc1ccc(O)cc1)C(=O)NCC(=O)N[C@H](CC(=O)NNC(=O)C[C@H](Cc1ccccc1)NC(=O)CNC(=O)[C@@H](C)NC(=O)[C@@H](N)Cc1ccc(O)cc1)Cc1ccccc1 | ligand displacement, radioligand |  | 1.1 |
| C[C@@H](NC(=O)[C@@H](N)Cc1ccc(O)cc1)C(=O)NCC(=O)N[C@@H](Cc1ccc(Cl)cc1)C(=O)N(C)CCC[C@@]1(c2ccc(F)cc2)OCc2cc(C#N)ccc21 | cell-free assay |  | 7 |
| Cc1cc(O)cc(C)c1C[C@H](N)C(=O)N1CCc2ccc(Cc3ccccc3[N+](=O)[O-])cc2C1 | ligand displacement, radioligand | cell membranes | 10 |
| Cc1cc(O)cc(C)c1C[C@H](C)C(=O)N[C@@H]1CCCCC[C@@H](C(N)=O)NC(=O)[C@H](Cc2ccccc2)NC(=O)[C@H](Cc2ccccc2)NC1=O | ligand displacement, radioligand | cell membranes | 18.3 |
| Cc1cc(O)cc(C)c1C[C@H](N)C(=O)N[C@H](CCCNC(=N)N)C(=O)N[C@@H](Cc1c(C)cccc1C(C)C)C(=O)N[C@@H](CCCCN)C(N)=O | ligand displacement, radioligand | cell membranes | 0.155 |
| Cc1cc(O)cc(C)c1C[C@H](N)C(=O)N1CCc2ccc(Cc3ccc(N)cc3)cc2C1 | ligand displacement, radioligand | cell membranes | 47 |
| CCc1cccc(C)c1C[C@H](NC(=O)[C@@H](CCCNC(=N)N)NC(=O)[C@@H](N)Cc1c(C)cc(O)cc1C)C(=O)N[C@@H](CCCCN)C(N)=O | ligand displacement, radioligand | cell membranes | 0.0958 |
| Cc1ccccc1Cc1ccc2c(c1)CN(C(=O)[C@@H](N)Cc1c(C)cc(O)cc1C)CC2 | ligand displacement, radioligand | cell membranes | 2.5 |
